Measured values as given in paper PMC3786144 (Biochimica et biophysica acta, 2013).
Read-outs that look alike come from different tables or passages of the source.

What was measured:
Id3 = Id3 mRNA expression by qPCR in NIH3T3 cells; type: cell-based, mouse; settings: NIH3T3, AZD0530 100 nM 1 hour, then 20% serum
Procedure, shortened: (§1)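 NIH3T3 cells were starved overnight in 0.2% serum and pretreated 1 hour with test compound. They were then induced with 20% NCS for 0–120 min. RNA was taken up in Tri Reagent, and cDNA was made from 1 μg total RNA with random hexamers. qPCR was normalised to 18s rRNA. Values are means of three experiments ± standard deviations.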

c-fos = c-fos mRNA expression by qPCR in NIH3T3 cells; type: cell-based, mouse; settings: then 20% serum
Procedure, shortened: as §1

Id1 [1] = experiment: Id1 mRNA expression by qPCR in NIH3T3 cells; type: cell-based, mouse; settings: for Id1 RNA levels on serum induction: then 20% serum 0 to 120 minutes; for response of the Id1 gene to serum: data not shown
Id1 [2] = settings: A549 lung carcinoma cell line; cited from earlier work
ALK3 = ALK3 (Homo sapiens, UniProt P36894); experiment: In vitro kinase reaction; type: biochemical
Procedure, shortened: (§2)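 Radiometric filter-binding assay with purified recombinant kinase/substrate pairs. Reactions ran with ATP plus 33P-ATP (10 μM final) at 10 test compound concentrations in triplicate, in 20 mM Hepes pH 7.5, 10 mM MgCl2, 1 mM EGTA, 2 mM DTT, 1% DMSO, for 120 min at 25 °C. Products were spotted on P81 paper and washed in 0.75% phosphoric acid. Activity was expressed as % of DMSO control; IC50 came from curve fitting.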

Smad1/5 = settings: A549 cells; cited from earlier work
Id1 promoter = Id1 promoter luciferase reporter assay in NIH3T3 cells; type: cell-based, mouse
[3] = tested on: plasminogen activator inhibitor-1 (PAI-1); experiment: PAI-1 mRNA expression by qPCR in NIH3T3 cells; type: cell-based, mouse; settings: NIH3T3, AZD0530 100 nM 1 hour, then 20% serum
Procedure, shortened: as §1

[4] = biological target: constitutively active ALK3 (Homo sapiens, UniProt P36894, Q233D); experiment: Id1 reporter activated by constitutively active ALK3 in NIH3T3 cells; type: cell-based; settings: NIH3T3, Id1 −1150 reporter, AZD0530 100 nM overnight in 0.2% serum
Procedure, shortened: (§3)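 NIH3T3 cells, 4 × 10^4 per well, received fresh 10% NCS and were then transfected with 100 ng Renilla SV40 control, 100 ng mouse Id1 −1150 firefly reporter and 25 ng constitutively active ALK. Next day they went into 0.2% serum with 100 nM test compound or DMSO overnight. Dual-luciferase readout; firefly was normalised to Renilla.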

HCT116 cells = experiment: Proliferation of HCT116 cells; type: cell-based; settings: preliminary results
[5] = tested on: constitutively active ALK1; experiment: Id1 reporter activated by constitutively active ALK1 in NIH3T3 cells; type: cell-based; settings: NIH3T3, Id1 −1150 reporter, AZD0530 100 nM overnight in 0.2% serum
Procedure, shortened: as §3

BMPR-2 = biological target: T1, BMPR-2 (Homo sapiens, UniProt Q13873); experiment: In vitro kinase reaction; type: biochemical; settings: 10 μM ATP, 120 minutes at 25 °C
T1 sequence (Q13873 27-1038): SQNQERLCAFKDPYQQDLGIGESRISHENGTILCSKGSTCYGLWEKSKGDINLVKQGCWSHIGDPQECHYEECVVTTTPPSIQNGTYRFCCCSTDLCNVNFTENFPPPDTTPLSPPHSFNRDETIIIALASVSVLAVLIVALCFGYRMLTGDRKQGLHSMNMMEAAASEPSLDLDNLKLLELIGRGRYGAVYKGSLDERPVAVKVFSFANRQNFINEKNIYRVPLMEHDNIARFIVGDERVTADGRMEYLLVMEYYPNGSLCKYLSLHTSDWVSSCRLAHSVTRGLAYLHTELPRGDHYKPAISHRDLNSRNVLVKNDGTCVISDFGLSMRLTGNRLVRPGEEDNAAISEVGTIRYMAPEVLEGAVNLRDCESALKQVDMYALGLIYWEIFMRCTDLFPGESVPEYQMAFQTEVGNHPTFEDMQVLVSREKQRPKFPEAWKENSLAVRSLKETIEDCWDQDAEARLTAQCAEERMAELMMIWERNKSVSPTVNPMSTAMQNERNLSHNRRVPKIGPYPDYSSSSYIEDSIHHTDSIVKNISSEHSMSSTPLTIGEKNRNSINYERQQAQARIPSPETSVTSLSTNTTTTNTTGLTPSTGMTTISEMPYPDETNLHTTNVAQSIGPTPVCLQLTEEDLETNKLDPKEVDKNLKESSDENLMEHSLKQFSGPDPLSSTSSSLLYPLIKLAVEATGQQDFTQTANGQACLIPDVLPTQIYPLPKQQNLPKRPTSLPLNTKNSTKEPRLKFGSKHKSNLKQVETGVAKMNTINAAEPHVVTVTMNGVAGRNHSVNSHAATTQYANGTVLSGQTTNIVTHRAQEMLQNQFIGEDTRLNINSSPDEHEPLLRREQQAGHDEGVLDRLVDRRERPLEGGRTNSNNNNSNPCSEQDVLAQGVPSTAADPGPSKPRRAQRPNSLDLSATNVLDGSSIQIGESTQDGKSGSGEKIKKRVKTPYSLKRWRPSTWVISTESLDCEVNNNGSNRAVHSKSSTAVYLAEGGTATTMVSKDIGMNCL
Procedure, shortened: as §2

c-fos promoter = c-fos promoter luciferase reporter assay in NIH3T3 cells; type: cell-based, mouse; settings: NIH3T3, AZD0530 100 nM 1 hour, then 20% NCS 4 hours
Procedure, shortened: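 NIH3T3 cells, 4 × 10^4 per well, were transfected with 100 ng c-fos promoter firefly reporter plus 100 ng SV40-Renilla control. Next day they were starved overnight in 0.2% NCS, treated 1 hour with 100 nM test compound, then induced with 20% NCS for 4 hours. Dual-luciferase assay; firefly was normalised to Renilla.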

ALK1 = ALK1 (Homo sapiens, UniProt P37023); experiment: In vitro kinase reaction; type: biochemical
Procedure, shortened: as §2

Smad1/5/8 = experiment: Total Smad1/5/8 immunoblot in NIH3T3 cells; type: cell-based, mouse; settings: NIH3T3, Dorsomorphin 1μM 1 hour, then serum
Procedure, shortened: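 Serum-starved NIH3T3 cells were treated 1 hour with DMSO or test compound, then serum-stimulated. Lysis was in passive lysis buffer, followed by SDS-PAGE (10% or 12%) and nitrocellulose transfer with 6% milk block. Phospho-specific or total primaries (1:1000) were applied overnight at 4°C, then fluorescent secondaries (1:10,000) for 1 hour at room temperature, with infrared imaging. Actin served as loading control.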

Id1 [6] = experiment: Id1 mRNA expression by qPCR in HCT116 cells; type: cell-based; settings: HCT116, Dorsomorphin 1 μm
Procedure, shortened: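 HCT116 cells, kept in DMEM with 10% FBS at 5% CO2, were starved overnight in 0.2% serum with DMSO or test compound. RNA was isolated in Tri Reagent. cDNA was made from 1 μg total RNA with random hexamers. Id1 mRNA was quantified by qPCR normalised to 18s rRNA.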

phospho-Smad1/5/8 [7] = experiment: Phospho-Smad1/5/8 immunoblot in NIH3T3 cells; type: cell-based, mouse; settings: NIH3T3, Dorsomorphin 1μM 1 hour, then serum
phospho-Smad1/5/8 [8] = experiment: Phospho-Smad1/5/8 immunoblot in HCT116 cells; type: cell-based; settings: HCT116, Dorsomorphin 1 μm
Procedure, shortened: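 HCT116 cells were starved overnight in 0.2% serum with DMSO or test compound, lysed in passive lysis buffer and cleared at 11,000 × g. Proteins were run by SDS-PAGE and blotted to nitrocellulose. Phospho-Smad1/5/8 primary (1:1000) was applied overnight at 4°C, followed by fluorescent secondary (1:10,000) and infrared imaging. Actin served as loading control.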

Id1 [9] = settings: MDA-MB-231 breast carcinoma line; cited from earlier work
[10] = NIH3T3, AZD0530 100 nM 1 hour, then 20% NCS 4 hours

ALK3, sequence (P36894 24-532): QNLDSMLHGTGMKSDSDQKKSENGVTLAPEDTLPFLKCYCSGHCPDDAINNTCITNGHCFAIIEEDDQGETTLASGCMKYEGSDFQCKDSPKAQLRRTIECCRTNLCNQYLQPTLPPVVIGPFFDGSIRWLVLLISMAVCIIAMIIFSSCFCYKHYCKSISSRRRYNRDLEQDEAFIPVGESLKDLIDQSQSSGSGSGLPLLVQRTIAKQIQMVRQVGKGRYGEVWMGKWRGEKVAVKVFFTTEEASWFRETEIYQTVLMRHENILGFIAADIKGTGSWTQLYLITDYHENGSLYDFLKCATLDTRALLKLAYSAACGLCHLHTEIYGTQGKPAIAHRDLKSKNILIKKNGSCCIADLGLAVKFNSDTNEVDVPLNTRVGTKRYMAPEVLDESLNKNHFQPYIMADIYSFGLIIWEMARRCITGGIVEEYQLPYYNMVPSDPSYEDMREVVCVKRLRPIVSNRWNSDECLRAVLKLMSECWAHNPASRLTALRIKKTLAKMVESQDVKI
ALK1, sequence (P37023 22-503): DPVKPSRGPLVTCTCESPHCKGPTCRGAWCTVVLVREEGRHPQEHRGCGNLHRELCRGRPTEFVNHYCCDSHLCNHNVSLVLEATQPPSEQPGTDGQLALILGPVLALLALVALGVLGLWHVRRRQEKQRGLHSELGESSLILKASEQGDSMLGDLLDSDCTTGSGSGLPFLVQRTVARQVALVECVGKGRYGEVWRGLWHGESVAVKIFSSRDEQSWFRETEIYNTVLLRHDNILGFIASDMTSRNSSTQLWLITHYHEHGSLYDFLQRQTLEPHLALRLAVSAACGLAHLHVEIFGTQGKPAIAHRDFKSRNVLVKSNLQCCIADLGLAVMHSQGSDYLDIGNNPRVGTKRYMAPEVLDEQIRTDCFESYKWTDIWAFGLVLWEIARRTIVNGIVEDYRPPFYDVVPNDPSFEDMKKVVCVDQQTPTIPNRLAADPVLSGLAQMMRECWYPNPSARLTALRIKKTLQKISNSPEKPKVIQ
constitutively active ALK3, sequence (P36894 24-532 Q233D): as the sequence (P36894 24-532) above, with Q210D counted along it

In the case of `CN1CCN(CCOc2cc(OC3CCOCC3)c3c(Nc4c(Cl)ccc5c4OCO5)ncnc3c2)CC1` [AZD0530, saracatinib], the “Id3 expression on serum induction” value (Id3) is reported as “strongly reduced”, the “c-fos induction by serum (mRNA)” value (c-fos; NIH3T3, AZD0530 100 nM 1 hour) is reported as “no effect” and the “Id1 serum induction, mRNA expression” value (Id1 [1]; NIH3T3, AZD0530 100 nM 1 hour, then 20% serum) is reported as “complete loss”. The Id1 expression (Id1 [2]) was “inhibit Id1 expression”, the IC50 (ALK3) was 3 to 30 nM and the “activation of Smad1/5” value (Smad1/5) was “prevented activation”. The “Id1 serum induction, promoter activation (−1150 Id1 reporter)” value (Id1 promoter; [10]) was “complete loss”, the “serum induction of the 4X BRE-SBE reporter” value (Id1 promoter; [10]) was “blocked” and the “PAI-1 serum activation (mRNA)” value [3] was “decrease in serum activation”. The “activation of the Id1 promoter by constitutively active ALK3” value [4] was “significantly decreased”, the “proliferation of HCT116 cells” value (HCT116 cells) was “did not reduce” and the “activation of the Id1 promoter by constitutively active ALK1” value [5] was “significantly decreased”. The “inhibition of BMPR-2 kinase activity” value (BMPR-2) was “no inhibition”, the “serum induction of the c-fos promoter (reporter)” value (c-fos promoter) was “little effect” and the IC50 (ALK1) was 3 to 30 nM.

In the case of `c1cc(-c2cnn3cc(-c4ccc(OCCN5CCCCC5)cc4)cnc23)ccn1` [Dorsomorphin, dorsomorphin], the “total level of Smad1/5/8” value (Smad1/5/8) is reported as “unchanged”, the “Id1 expression (mRNA)” value (Id1 [6]) is reported as “inhibition” and the “induction of Id1 mRNA in response to serum” value (Id1 [1]; NIH3T3, Dorsomorphin 1 hour, then 20% NCS 1 hour) is reported as “strongly inhibited”. For the same molecule, the “phosphorylation of Smad1/5/8” value (phospho-Smad1/5/8 [7]) was “inhibits the phosphorylation” and the phospho-Smad1/5/8 levels (phospho-Smad1/5/8 [8]) was “inhibition”.

With `O=c1cc(N2CCOCC2)oc2c(-c3ccccc3)cccc12` [LY294002] the “c-fos expression on serum induction” value (c-fos; NIH3T3, LY294002 10 μM 1 hour) was “little effect” and the “Id1 RNA levels on serum induction” value (Id1 [1]; NIH3T3, LY294002 10 μM 1 hour) was “unchanged”.

With `O=C(NOC[C@H](O)CO)c1ccc(F)c(F)c1Nc1ccc(I)cc1F` [PD0325901] the “c-fos expression on serum induction” value (c-fos; NIH3T3, PD0325901 5 μM 1 hour) was “dramatically decreased” and the “Id1 RNA levels on serum induction” value (Id1 [1]; NIH3T3, PD0325901 5 μM 1 hour) was “unchanged”.

For `CC(C)(C)n1nc(-c2ccc(Cl)cc2)c2c(N)ncnc21` [PP2], the “response of the Id1 gene to serum” value (Id1 [1]) is given as “Neither another Src inhibitor, PP2, nor the BCR-abl inhibitor, imatinib, had any effect” and the Id1 expression (Id1 [9]) is given as “inhibited Id1 expression”.

With `C[C@@H]1C[C@@H]([C@H](O)CC2CC(=O)NC(=O)C2)C(=O)[C@@H](C)C1` [cycloheximide] the “BMP2 induction of Id1 in the presence of the protein synthesis inhibitor” value (Id1 [1]; NIH3T3, 50 μg/ml cycloheximide, BMP2 (supplemental Fig. S3)) was “higher”.

In the case of `Cc1ccc(NC(=O)c2ccc(CN3CCN(C)CC3)cc2)cc1Nc1nccc(-c2cccnc2)n1` [imatinib], the “response of the Id1 gene to serum” value (Id1 [1]) is reported as “Neither another Src inhibitor, PP2, nor the BCR-abl inhibitor, imatinib, had any effect”.

B1: Noggin: BMP antagonist noggin (protein, UniProt Q13253 28-232, looked up)
Noggin: QHYLHIRPAPSDNLPLVDLIEHPDPIFDPKEKDLNETLLRSLLGGHYDPGFMATSPPEDRPGGGGGAAGGAEDLAELDQLLRQRPSGAMPSEIKGLEFSEGLAQGKKQRLSKKLRRKLQMWLWSQTFCPVLYAWNDLGSRFWPRYVKVGSCFSKRSCSVPEGMVCKPSKSVHLTVLRWRCQRRGGQRCGWIPIQYPIISECKCSC
For B1, the “serum induction of Id1 mRNA” value (Id1 [1]; NIH3T3, 100 ng/ml noggin during serum-starvation, 20% serum) was “abolished serum induction” and the “serum activation of the Id1 promoter (reporter assay)” value (Id1 promoter; NIH3T3, mId1 −1150 reporter, noggin during serum-starvation, 20% serum) was “abolished serum activation”.
